target: T1, Protein cereblon/Androgen receptor (Homo sapiens, UniProt P10275+Q96SW2); test: Protac activity at CRBN/AR in human VCaP cells assessed as induction of AR degradation at 0.001 uM measured after 24 hrs by western blot analysis relative to control; type: cell-based; settings: not given
T1 sequence (P10275 whole entry, looked up): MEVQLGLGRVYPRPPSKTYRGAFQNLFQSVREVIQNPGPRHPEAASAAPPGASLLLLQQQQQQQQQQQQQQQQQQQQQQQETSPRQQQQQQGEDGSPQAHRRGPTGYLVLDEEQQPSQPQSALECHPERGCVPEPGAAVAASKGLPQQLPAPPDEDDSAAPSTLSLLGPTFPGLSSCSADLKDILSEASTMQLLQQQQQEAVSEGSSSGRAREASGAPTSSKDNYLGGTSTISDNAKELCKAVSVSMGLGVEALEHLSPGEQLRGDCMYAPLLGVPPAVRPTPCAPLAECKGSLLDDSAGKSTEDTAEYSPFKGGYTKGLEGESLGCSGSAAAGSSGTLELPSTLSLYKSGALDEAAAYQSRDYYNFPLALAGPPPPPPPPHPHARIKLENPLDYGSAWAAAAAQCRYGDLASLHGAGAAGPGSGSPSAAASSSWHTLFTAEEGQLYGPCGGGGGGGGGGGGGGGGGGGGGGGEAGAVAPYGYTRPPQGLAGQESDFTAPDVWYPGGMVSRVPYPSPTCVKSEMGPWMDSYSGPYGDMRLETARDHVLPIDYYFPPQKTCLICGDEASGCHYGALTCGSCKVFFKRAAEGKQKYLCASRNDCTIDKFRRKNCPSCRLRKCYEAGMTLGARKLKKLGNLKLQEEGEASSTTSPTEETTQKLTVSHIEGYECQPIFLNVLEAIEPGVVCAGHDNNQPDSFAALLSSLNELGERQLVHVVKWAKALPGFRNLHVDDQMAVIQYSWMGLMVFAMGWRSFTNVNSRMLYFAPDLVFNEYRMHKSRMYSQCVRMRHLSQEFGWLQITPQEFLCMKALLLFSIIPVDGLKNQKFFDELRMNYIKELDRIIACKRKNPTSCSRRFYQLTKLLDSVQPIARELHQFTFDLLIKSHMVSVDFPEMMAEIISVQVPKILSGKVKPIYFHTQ
T1 sequence (Q96SW2 whole entry, looked up): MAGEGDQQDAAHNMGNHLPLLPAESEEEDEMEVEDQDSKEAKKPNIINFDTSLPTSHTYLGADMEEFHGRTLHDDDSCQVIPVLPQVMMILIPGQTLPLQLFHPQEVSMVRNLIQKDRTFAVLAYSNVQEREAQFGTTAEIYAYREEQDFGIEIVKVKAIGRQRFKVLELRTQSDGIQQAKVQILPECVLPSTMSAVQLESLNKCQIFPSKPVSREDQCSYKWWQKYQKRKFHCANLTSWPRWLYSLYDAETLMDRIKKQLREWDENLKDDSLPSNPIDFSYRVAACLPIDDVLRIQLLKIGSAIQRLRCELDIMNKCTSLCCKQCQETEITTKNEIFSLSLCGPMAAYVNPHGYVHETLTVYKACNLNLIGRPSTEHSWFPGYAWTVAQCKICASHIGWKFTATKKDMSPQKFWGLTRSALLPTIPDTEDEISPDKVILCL

| Structure (SMILES) | Activity [%] |
| --- | --- |
| CC1(C)[C@H](NC(=O)c2ccc(NCCCCCNc3cccc4c3C(=O)N(C3CCC(=O)NC3=O)C4=O)cc2)C(C)(C)[C@H]1Oc1ccc(C#N)c(Cl)c1 (stereo partly drawn) | < 5 |
| CC1(C)[C@H](NC(=O)c2ccc(N3CCN(C4CC5(C4)CN(c4ccc6c(c4)C(=O)N(C4CCC(=O)NC4=O)C6=O)C5)CC3)cc2)C(C)(C)[C@H]1Oc1ccc(C#N)c(Cl)c1 (stereo partly drawn) | 37 |
| CC1(C)[C@H](NC(=O)c2ccc(C(=O)N3CCN(C4CN(c5ccc6c(c5)C(=O)N(C5CCC(=O)NC5=O)C6=O)C4)CC3)cc2)C(C)(C)[C@H]1Oc1ccc(C#N)c(Cl)c1 (stereo partly drawn) | 71 |
| CC1(C)[C@H](NC(=O)c2ccc(NCCCCCCNc3ccc4c(c3)C(=O)N(C3CCC(=O)NC3=O)C4=O)cc2)C(C)(C)[C@H]1Oc1ccc(C#N)c(Cl)c1 (stereo partly drawn) | 69 |

The remaining lines, values ahead:

| Activity [%] | Structure (SMILES) |
| --- | --- |
| 22 | CC1(C)[C@H](NC(=O)c2ccc(N3CCN(CCCNc4ccc5c(c4)C(=O)N(C4CCC(=O)NC4=O)C5=O)CC3)cc2)C(C)(C)[C@H]1Oc1ccc(C#N)c(Cl)c1 (stereo partly drawn) |
| 48 | CC1(C)[C@H](NC(=O)c2ccc(NCCCCCCCCNc3ccc4c(c3)C(=O)N(C3CCC(=O)NC3=O)C4=O)cc2)C(C)(C)[C@H]1Oc1ccc(C#N)c(Cl)c1 (stereo partly drawn) |
| 0 | CC1(C)[C@H](NC(=O)c2ccc(NCCCNc3ccc4c(c3)C(=O)N(C3CCC(=O)NC3=O)C4=O)cc2)C(C)(C)[C@H]1Oc1ccc(C#N)c(Cl)c1 (stereo partly drawn) |
| 42 | CC1(C)[C@H](NC(=O)c2ccc(NCCCCNc3ccc4c(c3)C(=O)N(C3CCC(=O)NC3=O)C4=O)cc2)C(C)(C)[C@H]1Oc1ccc(C#N)c(Cl)c1 (stereo partly drawn) |

system: not listed separately; test: Plasma concentration in CB17 SCID mouse at 10 mg/kg, po measured after 3 hr by LC-MS/MS analysis; type: ADME, organism-based; settings: not given
Method in brief: (§1)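 Single oral gavage at 10 mg/kg in 100% PEG200 to non-tumor-bearing male mice; three mice per time point, blood collected at 1, 3 and 6 h, plasma obtained by centrifugation and measured by LC–MS/MS; reported as mean ± SD.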

| concentration at 3 h [ng/mL] | Structure (SMILES) |
| --- | --- |
| 254 | CC1(C)[C@H](NC(=O)c2ccc(N3CCN(CCCNc4ccc5c(c4)C(=O)N(C4CCC(=O)NC4=O)C5=O)CC3)cc2)C(C)(C)[C@H]1Oc1ccc(C#N)c(Cl)c1 (stereo partly drawn) |
| 8 | CC1(C)[C@H](NC(=O)c2ccc(NCCCCCCNc3ccc4c(c3)C(=O)N(C3CCC(=O)NC3=O)C4=O)cc2)C(C)(C)[C@H]1Oc1ccc(C#N)c(Cl)c1 (stereo partly drawn) |

target: T1, Protein cereblon/Androgen receptor; test: Protac activity at CRBN/AR in human VCaP cells assessed as induction of AR degradation at 0.1 uM measured after 24 hrs by western blot analysis relative to control; type: cell-based; settings: not given

| Structure (SMILES) | Activity [%] |
| --- | --- |
| CC1(C)[C@H](NC(=O)c2ccc(NCCCCCNc3cccc4c3C(=O)N(C3CCC(=O)NC3=O)C4=O)cc2)C(C)(C)[C@H]1Oc1ccc(C#N)c(Cl)c1 (stereo partly drawn) | 36 |
| CC1(C)[C@H](NC(=O)c2ccc(N3CCN(C4CC5(C4)CN(c4ccc6c(c4)C(=O)N(C4CCC(=O)NC4=O)C6=O)C5)CC3)cc2)C(C)(C)[C@H]1Oc1ccc(C#N)c(Cl)c1 (stereo partly drawn) | 93 |
| CC1(C)[C@H](NC(=O)c2ccc(C(=O)N3CCN(C4CN(c5ccc6c(c5)C(=O)N(C5CCC(=O)NC5=O)C6=O)C4)CC3)cc2)C(C)(C)[C@H]1Oc1ccc(C#N)c(Cl)c1 (stereo partly drawn) | 95 |
| CC1(C)[C@H](NC(=O)c2ccc(NCCCCCCNc3ccc4c(c3)C(=O)N(C3CCC(=O)NC3=O)C4=O)cc2)C(C)(C)[C@H]1Oc1ccc(C#N)c(Cl)c1 (stereo partly drawn) | 77 |

Next, values leading:

| Activity [%] | Structure (SMILES) |
| --- | --- |
| 54 | CC1(C)[C@H](NC(=O)c2ccc(N3CCN(CCCNc4ccc5c(c4)C(=O)N(C4CCC(=O)NC4=O)C5=O)CC3)cc2)C(C)(C)[C@H]1Oc1ccc(C#N)c(Cl)c1 (stereo partly drawn) |
| 82 | CC1(C)[C@H](NC(=O)c2ccc(NCCCCCCCCNc3ccc4c(c3)C(=O)N(C3CCC(=O)NC3=O)C4=O)cc2)C(C)(C)[C@H]1Oc1ccc(C#N)c(Cl)c1 (stereo partly drawn) |
| 63 | CC1(C)[C@H](NC(=O)c2ccc(NCCCNc3ccc4c(c3)C(=O)N(C3CCC(=O)NC3=O)C4=O)cc2)C(C)(C)[C@H]1Oc1ccc(C#N)c(Cl)c1 (stereo partly drawn) |
| 55 | CC1(C)[C@H](NC(=O)c2ccc(NCCCCNc3ccc4c(c3)C(=O)N(C3CCC(=O)NC3=O)C4=O)cc2)C(C)(C)[C@H]1Oc1ccc(C#N)c(Cl)c1 (stereo partly drawn) |

target: T1, Protein cereblon/Androgen receptor; test: Protac activity at CRBN/AR in human VCaP cells assessed as induction of AR degradation at 0.01 uM measured after 24 hrs by western blot analysis relative to control; type: cell-based; settings: not given
Method in brief: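 VCaP cells treated 24 h at 1, 10, 100 and 1000 nM; lysed in RIPA with protease/phosphatase inhibitors, run on 4–12% SDS-PAGE, blotted to PVDF. AR bands background-subtracted and normalized to loading control; degradation relative to DMSO, average of three independent experiments.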

| Structure (SMILES) | Activity [%] |
| --- | --- |
| CC1(C)[C@H](NC(=O)c2ccc(NCCCCCNc3cccc4c3C(=O)N(C3CCC(=O)NC3=O)C4=O)cc2)C(C)(C)[C@H]1Oc1ccc(C#N)c(Cl)c1 (stereo partly drawn) | 9 |
| CC1(C)[C@H](NC(=O)c2ccc(N3CCN(C4CC5(C4)CN(c4ccc6c(c4)C(=O)N(C4CCC(=O)NC4=O)C6=O)C5)CC3)cc2)C(C)(C)[C@H]1Oc1ccc(C#N)c(Cl)c1 (stereo partly drawn) | 78 |
| CC1(C)[C@H](NC(=O)c2ccc(C(=O)N3CCN(C4CN(c5ccc6c(c5)C(=O)N(C5CCC(=O)NC5=O)C6=O)C4)CC3)cc2)C(C)(C)[C@H]1Oc1ccc(C#N)c(Cl)c1 (stereo partly drawn) | 83 |
| CC1(C)[C@H](NC(=O)c2ccc(NCCCCCCNc3ccc4c(c3)C(=O)N(C3CCC(=O)NC3=O)C4=O)cc2)C(C)(C)[C@H]1Oc1ccc(C#N)c(Cl)c1 (stereo partly drawn) | 85 |

The next lines start with the values.

| Activity [%] | Structure (SMILES) |
| --- | --- |
| 37 | CC1(C)[C@H](NC(=O)c2ccc(N3CCN(CCCNc4ccc5c(c4)C(=O)N(C4CCC(=O)NC4=O)C5=O)CC3)cc2)C(C)(C)[C@H]1Oc1ccc(C#N)c(Cl)c1 (stereo partly drawn) |
| 76 | CC1(C)[C@H](NC(=O)c2ccc(NCCCCCCCCNc3ccc4c(c3)C(=O)N(C3CCC(=O)NC3=O)C4=O)cc2)C(C)(C)[C@H]1Oc1ccc(C#N)c(Cl)c1 (stereo partly drawn) |
| 25 | CC1(C)[C@H](NC(=O)c2ccc(NCCCNc3ccc4c(c3)C(=O)N(C3CCC(=O)NC3=O)C4=O)cc2)C(C)(C)[C@H]1Oc1ccc(C#N)c(Cl)c1 (stereo partly drawn) |
| 76 | CC1(C)[C@H](NC(=O)c2ccc(NCCCCNc3ccc4c(c3)C(=O)N(C3CCC(=O)NC3=O)C4=O)cc2)C(C)(C)[C@H]1Oc1ccc(C#N)c(Cl)c1 (stereo partly drawn) |

target: T1, Protein cereblon/Androgen receptor; test: Protac activity at CRBN/AR in human VCAP cells assessed as induction of AR degradation at 1 uM by western blot analysis relative to control; type: cell-based; settings: time 24.0 hrs

| Structure (SMILES) | Activity [%] |
| --- | --- |
| CC1(C)[C@H](NC(=O)c2ccc(NCCCCCNc3cccc4c3C(=O)N(C3CCC(=O)NC3=O)C4=O)cc2)C(C)(C)[C@H]1Oc1ccc(C#N)c(Cl)c1 (stereo partly drawn) | 38 |
| CC1(C)[C@H](NC(=O)c2ccc(N3CCN(C4CC5(C4)CN(c4ccc6c(c4)C(=O)N(C4CCC(=O)NC4=O)C6=O)C5)CC3)cc2)C(C)(C)[C@H]1Oc1ccc(C#N)c(Cl)c1 (stereo partly drawn) | 88 |
| CC1(C)[C@H](NC(=O)c2ccc(C(=O)N3CCN(C4CN(c5ccc6c(c5)C(=O)N(C5CCC(=O)NC5=O)C6=O)C4)CC3)cc2)C(C)(C)[C@H]1Oc1ccc(C#N)c(Cl)c1 (stereo partly drawn) | 83 |
| CC1(C)[C@H](NC(=O)c2ccc(NCCCCCCNc3ccc4c(c3)C(=O)N(C3CCC(=O)NC3=O)C4=O)cc2)C(C)(C)[C@H]1Oc1ccc(C#N)c(Cl)c1 (stereo partly drawn) | 79 |

Next, values leading:

| Activity [%] | Structure (SMILES) |
| --- | --- |
| 53 | CC1(C)[C@H](NC(=O)c2ccc(N3CCN(CCCNc4ccc5c(c4)C(=O)N(C4CCC(=O)NC4=O)C5=O)CC3)cc2)C(C)(C)[C@H]1Oc1ccc(C#N)c(Cl)c1 (stereo partly drawn) |
| 73 | CC1(C)[C@H](NC(=O)c2ccc(NCCCCCCCCNc3ccc4c(c3)C(=O)N(C3CCC(=O)NC3=O)C4=O)cc2)C(C)(C)[C@H]1Oc1ccc(C#N)c(Cl)c1 (stereo partly drawn) |
| 70 | CC1(C)[C@H](NC(=O)c2ccc(NCCCNc3ccc4c(c3)C(=O)N(C3CCC(=O)NC3=O)C4=O)cc2)C(C)(C)[C@H]1Oc1ccc(C#N)c(Cl)c1 (stereo partly drawn) |
| 21 | CC1(C)[C@H](NC(=O)c2ccc(NCCCCNc3ccc4c(c3)C(=O)N(C3CCC(=O)NC3=O)C4=O)cc2)C(C)(C)[C@H]1Oc1ccc(C#N)c(Cl)c1 (stereo partly drawn) |

system: not listed separately; test: Plasma concentration in CB17 SCID mouse at 10 mg/kg, po measured after 1 hr by LC-MS/MS analysis; type: ADME, organism-based; settings: not given; method in brief: as §1

| concentration at 1 h [ng/mL] | Structure (SMILES) |
| --- | --- |
| 267 | CC1(C)[C@H](NC(=O)c2ccc(N3CCN(CCCNc4ccc5c(c4)C(=O)N(C4CCC(=O)NC4=O)C5=O)CC3)cc2)C(C)(C)[C@H]1Oc1ccc(C#N)c(Cl)c1 (stereo partly drawn) |
| 16.9 | CC1(C)[C@H](NC(=O)c2ccc(NCCCCCCNc3ccc4c(c3)C(=O)N(C3CCC(=O)NC3=O)C4=O)cc2)C(C)(C)[C@H]1Oc1ccc(C#N)c(Cl)c1 (stereo partly drawn) |

system: not listed separately; test: Plasma concentration in CB17 SCID mouse at 10 mg/kg, po measured after 6 hr by LC-MS/MS analysis; type: ADME, organism-based; settings: not given; method in brief: as §1

| concentration at 6 h [ng/mL] | Structure (SMILES) |
| --- | --- |
| 96.9 | CC1(C)[C@H](NC(=O)c2ccc(N3CCN(CCCNc4ccc5c(c4)C(=O)N(C4CCC(=O)NC4=O)C5=O)CC3)cc2)C(C)(C)[C@H]1Oc1ccc(C#N)c(Cl)c1 (stereo partly drawn) |
| 1.6 | CC1(C)[C@H](NC(=O)c2ccc(NCCCCCCNc3ccc4c(c3)C(=O)N(C3CCC(=O)NC3=O)C4=O)cc2)C(C)(C)[C@H]1Oc1ccc(C#N)c(Cl)c1 (stereo partly drawn) |

Source: ChEMBL document CHEMBL4842367, “Strategies toward Discovery of Potent and Orally Bioavailable Proteolysis Targeting Chimera Degraders of Androgen Receptor for the Treatment of Prostate Cancer” (J Med Chem, 2021)
